ChEMBL document CHEMBL1157379, “Transcriptional response of Candida parapsilosis following exposure to farnesol” (2007)
Active and inactive are the calls of the source. The calls are words filed in the database; no cut-off is given here.

Key:
[1] = system: Candida parapsilosis; assay: Increase in NIT2 gene expression in Candida parapsilosis CLIB214 at 50 uM after 2 hrs by microarray based transcriptional profiling relative to control; assay type: functional
Procedure, shortened: (§1)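 Strain grown overnight in YPD at 30°C, diluted to A600 0.2 in YPD at 30°C; farnesol (40 mM methanol stock) added at 4 h (A600 0.8), final 50 μM; methanol-only control. Cells collected 2 h later for RNA. Labelled cDNA from 25 μg total RNA (Cy3/Cy5-dCTP) hybridized to 68-mer oligo arrays at 42°C ~16 h; six individual comparisons analysed statistically.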

[2] = system: Candida parapsilosis; assay: Increase in CGD gene ortholog accession number orf19.3185 expression in Candida parapsilosis CLIB214 at 50 uM after 2 hrs by microarray based transcriptional profiling relative to control; assay type: functional
Procedure, shortened: (§2)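 Strain CLIB214 grown overnight in YPD at 30°C, diluted to A600 0.2 in fresh YPD at 30°C. After 4 h (A600 0.8), farnesol (40 mM methanol stock) added to 50 μM final, or an equal methanol volume as control; cells harvested 2 h later. RNA was accepted only with a 28S/18S ratio of 1.6–2.2. Cy3/Cy5-dCTP-labelled cDNA was made from 25 μg total RNA. Hybridisation was to duplicate-spotted 68-mer oligo arrays (3,849 genes) at 42°C for about 16 h. Six individual comparisons.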

[3] = system: Candida parapsilosis; assay: Decrease in CGD gene ortholog accession number orf19.4449 expression in Candida parapsilosis CLIB214 at 50 uM after 2 hrs by microarray based transcriptional profiling relative to control; assay type: functional
Procedure, shortened: (§3)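 Cells in YPD at 30°C treated with 50 μM farnesol at 4 h, with a methanol control. RNA harvested 2 h later and kept only if 28S/18S ratio was 1.6–2.2 with no degradation. 25 μg total RNA oligo-dT primed and labeled with Cy3/Cy5-dCTP. Labeled cDNA hybridized about 16 h at 42°C to duplicate-spotted 68-mer oligo arrays. Six individual comparisons analyzed statistically.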

[4] = system: Candida parapsilosis; assay: Reduction in GCN3 gene expression in Candida parapsilosis CLIB214 by RT-PCR; assay type: functional
Procedure, shortened: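 Cultures in YPD at 30°C, diluted to A600 0.2; 50 μM farnesol (final) or methanol added at 4 h, RNA harvested 2 h later. RT-PCR: 95°C hot start 1 min 30 s, then 26 cycles (95°C 40 s, 55°C 2 min, 72°C 3 min), final 72°C 5 min; each gene signal normalized to ACT1.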

[5] = system: Candida parapsilosis; assay: Decrease in CGD gene ortholog accession number orf19.1608 expression in Candida parapsilosis CLIB214 at 50 uM after 2 hrs by microarray based transcriptional profiling relative to control; assay type: functional; procedure, shortened: as §3
[6] = system: Candida parapsilosis; assay: Increase in GAR1 gene expression in Candida parapsilosis CLIB214 at 50 uM after 2 hrs by microarray based transcriptional profiling relative to control; assay type: functional; procedure, shortened: as §1
[7] = system: Candida parapsilosis; assay: Increase in CGD gene ortholog accession number orf19.6018 expression in Candida parapsilosis CLIB214 at 50 uM after 2 hrs by microarray based transcriptional profiling relative to control; assay type: functional; procedure, shortened: as §2
[8] = system: Candida parapsilosis; assay: Increase in CGD gene ortholog accession number orf19.6539 expression in Candida parapsilosis CLIB214 at 50 uM after 2 hrs by microarray based transcriptional profiling relative to control; assay type: functional; procedure, shortened: as §2
[9] = system: Candida parapsilosis; assay: Decrease in STE23 gene expression in Candida parapsilosis CLIB214 at 50 uM after 2 hrs by microarray based transcriptional profiling relative to control; assay type: functional; procedure, shortened: as §2
[10] = system: Candida parapsilosis; assay: Increase in ACC1 gene expression in Candida parapsilosis CLIB214 at 50 uM after 2 hrs by microarray based transcriptional profiling relative to control; assay type: functional; procedure, shortened: as §2
[11] = system: Candida parapsilosis; assay: Decrease in CGD gene ortholog accession number orf19.4210 expression in Candida parapsilosis CLIB214 at 50 uM after 2 hrs by microarray based transcriptional profiling relative to control; assay type: functional; procedure, shortened: as §3
[12] = system: Candida parapsilosis; assay: Antifungal activity against Candida parapsilosis CLIB214 assessed as growth inhibition at 50 uM added after 4 hrs of bacterial growth measured after 4 hrs; assay type: functional; conditions: Lodderomyces parapsilosis, CLIB214, 4 h
Procedure, shortened: (§4)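 Overnight YPD culture at 30°C diluted to A600 0.2 in YPD. Farnesol added to 50 μM final at 2, 4, 6 or 8 h of growth (A600 about 0.8 at 4 h, 2.3 at 6 h, 6 at 8 h). Growth compared with methanol controls by A600 or cell counts.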

[13] = system: Candida parapsilosis; assay: Decrease in CGD gene ortholog accession number orf19.5683 expression in Candida parapsilosis CLIB214 at 50 uM after 2 hrs by microarray based transcriptional profiling relative to control; assay type: functional; procedure, shortened: as §3
[14] = system: Candida parapsilosis; assay: Increase in CDC20 gene expression in Candida parapsilosis CLIB214 at 50 uM after 2 hrs by microarray based transcriptional profiling relative to control; assay type: functional; procedure, shortened: as §2
[15] = system: Candida parapsilosis; assay: Antifungal activity against Candida parapsilosis CLIB214 assessed as growth inhibition at 50 uM added after 6 hrs of bacterial growth measured after 2 hrs; assay type: functional; conditions: Lodderomyces parapsilosis; procedure, shortened: as §4
[16] = system: Candida parapsilosis; assay: Increase in CGD gene ortholog accession number orf19.1953 expression in Candida parapsilosis CLIB214 at 50 uM after 2 hrs by microarray based transcriptional profiling relative to control; assay type: functional; procedure, shortened: as §2
[17] = system: Candida parapsilosis; assay: Decrease in CGD gene ortholog accession number orf19.4253 expression in Candida parapsilosis CLIB214 at 50 uM after 2 hrs by microarray based transcriptional profiling relative to control; assay type: functional; procedure, shortened: as §3
[18] = system: Candida parapsilosis; assay: Decrease in CGD gene ortholog accession number orf19.5877 expression in Candida parapsilosis CLIB214 at 50 uM after 2 hrs by microarray based transcriptional profiling relative to control; assay type: functional; procedure, shortened: as §3
[19] = system: Candida parapsilosis; assay: Decrease in CGD gene ortholog accession number orf19.672 expression in Candida parapsilosis CLIB214 at 50 uM after 2 hrs by microarray based transcriptional profiling relative to control; assay type: functional; procedure, shortened: as §2
[20] = system: Candida parapsilosis; assay: Decrease in CGD gene ortholog accession number orf19.6687 expression in Candida parapsilosis CLIB214 at 50 uM after 2 hrs by microarray based transcriptional profiling relative to control; assay type: functional; procedure, shortened: as §2
[21] = system: Candida parapsilosis; assay: Decrease in CGD gene ortholog accession number orf19.1728 expression in Candida parapsilosis CLIB214 at 50 uM after 2 hrs by microarray based transcriptional profiling relative to control; assay type: functional; procedure, shortened: as §3
[22] = system: Candida parapsilosis; assay: Antifungal activity against Candida parapsilosis CLIB214 assessed as growth inhibition at 50 uM added after 4 hrs of bacterial growth measured after 2 hrs; assay type: functional; conditions: Lodderomyces parapsilosis; procedure, shortened: as §4
[23] = system: Candida parapsilosis; assay: Antifungal activity against Candida parapsilosis CLIB214 assessed as growth inhibition in presence of 10% fetal calf serum at 30 degC; assay type: functional, organism-based
Procedure, shortened: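 YPD cultures started at A600 0.2, supplemented with 10% (vol/vol) fetal calf serum, and grown at 30°C or 37°C. Farnesol added with the serum. Growth monitored by A600 or cell counting.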

[24] = system: Candida parapsilosis; assay: Decrease in CGD gene ortholog accession number orf19.3603 expression in Candida parapsilosis CLIB214 at 50 uM after 2 hrs by microarray based transcriptional profiling relative to control; assay type: functional; procedure, shortened: as §3
[25] = system: Candida parapsilosis; assay: Decrease in HOS2 gene expression in Candida parapsilosis CLIB214 at 50 uM after 2 hrs by microarray based transcriptional profiling relative to control; assay type: functional; procedure, shortened: as §2
[26] = system: Candida parapsilosis; assay: Increase in POT1 gene expression in Candida parapsilosis CLIB214 at 50 uM after 2 hrs by microarray based transcriptional profiling relative to control; assay type: functional; procedure, shortened: as §1

Question: What does the source list for `CC(C)=CCC/C(C)=C/CC/C(C)=C/CO` [FARNESOL]?
Answer: fold change (FC) [1]: 1.86; fold change (FC) [2]: 1.6; fold change (FC) [3]: 1.59; fold change (FC) [4]: 1.54; fold change (FC) [5]: 1.62; fold change (FC) [6]: 2.89; fold change (FC) [7]: 2.07; fold change (FC) [8]: 1.5; fold change (FC) [9]: 2.13; fold change (FC) [10]: 1.59; fold change (FC) [11]: 1.79; inhibition at 50 µM [12]: 83%; fold change (FC) [13]: 1.51; fold change (FC) [14]: 1.51; inhibition at 50 µM [15]: 40.5%; fold change (FC) [16]: 1.77; fold change (FC) [17]: 1.63; fold change (FC) [18]: 3.22; fold change (FC) [19]: 1.77; fold change (FC) [20]: 2.26; fold change (FC) [21]: 1.59; inhibition at 50 µM [22]: 88.5%; Activity [23]: inactive; fold change (FC) [24]: 1.92; fold change (FC) [25]: 2.62; fold change (FC) [26]: 1.71
